This excerpt belongs to a sample that is enriched for hits.
S1P4 agonist: S1P4 receptor agonists, primary screen, cell-based | 220,000 compounds, 0.35% hits | S1P4-expressing cell line, agonist reporter assay | activation, % at 4.98 µM; in the data active means activation above about 11%
MDM2 E3 inh: MDM2-luciferase reporter signal enhancers, primary screen, MDM2 E3 ligase inhibitor project, cell-based, luminescence, 1536-well | cell-based MDM2 ubiquitination luciferase reporter, 2 h; 0 = plate control, 100 = twice control, blank-subtracted | signal enhancement, % at 5 µM | 210,000 compounds, 0.11% hits | AID 1230, 2008;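 active means signal enhancement of 30% or more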;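 further: luminescence tracks abundance of the self-degrading MDM2-luciferase fusion protein; higher signal means inhibition of MDM2 E3 ligase activity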
Target sequence (Q00987 whole entry, looked up, the tested form may be a part): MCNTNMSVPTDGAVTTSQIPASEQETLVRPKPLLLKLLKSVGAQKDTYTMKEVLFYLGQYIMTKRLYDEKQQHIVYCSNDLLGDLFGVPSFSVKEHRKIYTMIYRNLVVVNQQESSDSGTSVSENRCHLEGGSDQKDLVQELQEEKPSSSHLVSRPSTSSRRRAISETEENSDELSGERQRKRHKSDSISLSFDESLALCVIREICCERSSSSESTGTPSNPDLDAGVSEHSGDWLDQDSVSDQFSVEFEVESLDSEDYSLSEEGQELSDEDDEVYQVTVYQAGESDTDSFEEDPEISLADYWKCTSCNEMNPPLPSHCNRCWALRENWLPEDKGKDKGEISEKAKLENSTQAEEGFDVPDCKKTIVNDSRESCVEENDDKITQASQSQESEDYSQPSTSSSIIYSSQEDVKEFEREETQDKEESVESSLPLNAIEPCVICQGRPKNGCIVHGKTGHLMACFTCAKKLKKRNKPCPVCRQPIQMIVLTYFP
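Test system: mammalian cells stably expressing self-ubiquitinating, self-degrading MDM2 E3–luciferase fusion; Amount: 2000 cells in each well; Medium: DMEM; Schedule: 4 h settle plus 2 h compound, 37 °C; Technique: SteadyLite luciferase luminescence after 15 min room-temperature reagent incubation; Benchmarks: plate control and blank wells.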
S1P4 antag: S1P4 receptor antagonists, primary screen, cell-based; Sphingosine 1-phosphate receptor 4 (Homo sapiens), O95977; S1P4-expressing cells, antagonist mode, reporter read-out; inhibition, % at 4.98 µM; 220,000 compounds, 0.26% hits; in the data active means inhibition above about 29%
Lmaj promast: Leishmania major promastigote growth inhibition, primary screen; inhibition, % at 10 µM; 200,000 compounds, 9% hits; Leishmania major promastigotes, resazurin fluorescence viability; in the data active means inhibition above about 50%;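 further: promastigotes grown with compound for 44 hours at 28 °C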
S1P3 antagonist: S1P3 receptor antagonists, primary screen, cell-based; inhibition, % at 4.98 µM; 170,000 compounds, 0.27% hits; CHO S1P3 NFAT-BLA reporter, FRET fluorescence, antagonist mode; Sphingosine 1-phosphate receptor 3 (Homo sapiens), Q99500;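 active means inhibition above the plate cutoff, the mean inhibition of test wells on that plate plus 3 SD, cut at about 28% in these data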;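 further: cells challenged with S1P at its EC80 of 0.8 µM; blue over green emission ratio from cleaved BLA substrate after 4 h stimulation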
Large screens that a line does not name were inactive.

CCc1c(C(=O)Nc2ccc(OC)cc2)[nH]c(C)c1C(C)=O	none
COc1ccc(CCNC(=O)c2ccc(Cl)c(S(=O)(=O)N(C)c3ccccc3)c2)cc1	Lmaj promast 98
Nc1c2c(nc3ccccc13)N(c1ccccc1)CC2	none (no result: S1P4 agonist, S1P4 antag, Lmaj promast, S1P3 antagonist)
Cc1onc(-c2c(F)cccc2Cl)c1C(=O)NNC(=O)C1CCN(Cc2ccccc2)CC1	none
Cc1cc(OCC(=O)NCCCN2CCOCC2)cc(C)c1Cl	Lmaj promast 71 (no result: MDM2 E3 inh)
COc1cccc(Nc2ncnc3ccccc23)c1	Lmaj promast 62 (no result: S1P3 antagonist)
CN(C)CCC1c2ccc(Cl)cc2CCc2cccnc21 (stereo unspecified) (tested in a mixture with another compound)	none (no result: Lmaj promast)
COC(=O)c1ccc(CN2CCN(Cc3ccc(F)cc3)C(CCO)C2)cc1 (stereo unspecified)	Lmaj promast 59.2
O=C(CSc1ccc2nnc(-c3ccccc3)n2n1)N1CCCCC1	none (no result: S1P4 agonist, MDM2 E3 inh, S1P4 antag, Lmaj promast)
CCOc1ccccc1NC(=O)CSc1ccccc1	none (no result: S1P3 antagonist)
COc1ccc(NC(=O)c2cccs2)cc1NC(=O)c1ccco1	Lmaj promast 52 (no result: S1P3 antagonist)
COC(=O)c1ccc(CSc2nc3c(c(=O)n2-c2ccc(Br)cc2)SCC3)o1	Lmaj promast 98.1 (no result: S1P3 antagonist)
CN(C)c1ccc(/C=C/c2cc[n+](C)cc2)cc1	Lmaj promast 99 (no result: S1P3 antagonist)
COC(=O)c1ccccc1NC(=S)NC(NC(=O)c1ccccc1[N+](=O)[O-])C(Cl)(Cl)Cl (stereo unspecified)	Lmaj promast 96 (no result: S1P3 antagonist)
CC(=O)Nc1ccc(Nc2cc(C)nc3c(-c4ccc(Cl)cc4)cnn23)cc1	Lmaj promast 79
COc1cc(CNCCN2CCOCC2)ccc1OCc1ccc(Cl)cc1	Lmaj promast 94 (no result: S1P3 antagonist)
Cc1cc(C)n(C(=O)c2ccc([N+](=O)[O-])cc2[N+](=O)[O-])n1	Lmaj promast 99
Cc1ccc(NC(=O)c2cccs2)cc1NC(=O)c1ccco1	none
COc1ccc(-c2cc(C(F)(F)F)n3nc(C(=O)NCCCn4ccnc4)cc3n2)cc1	Lmaj promast 90 (no result: S1P3 antagonist)
O=C(NCC1COc2ccccc2O1)c1ccc(NC(=O)c2ccco2)cc1 (stereo unspecified)	Lmaj promast 55.1
CCOC(=O)Cn1c(=NC(=O)C2COc3ccccc3O2)sc2cc(S(N)(=O)=O)ccc21 (stereo unspecified)	none
CCCN1CCN(S(=O)(=O)c2ccc(OC)c(Br)c2)CC1	Lmaj promast 96 (no result: S1P3 antagonist)
Cc1ccc(-n2nc(-c3ccco3)cc2C(=O)O)cc1	none (no result: MDM2 E3 inh, Lmaj promast)
Cc1ccc(OCc2ccc(C(=O)O)o2)c([N+](=O)[O-])c1	none
CCOC(=O)C(C)Sc1nnc(NC(=O)c2ccc3c(c2)OCO3)s1 (stereo unspecified)	none
COc1ccc2cc(C#N)c(SCC(=O)N3CCCC3)nc2c1	Lmaj promast 55
CCOC(=O)c1ccc(NC(=O)c2cc(OC)c(OC)c(OC)c2Br)cc1	Lmaj promast 74
O=C(CCN1CCN(c2ccccc2F)CC1)c1ccc(Br)cc1	Lmaj promast 83
Cc1c(C(=O)NCc2cccnc2)sc2nc(-c3ccc(F)cc3)cn12	Lmaj promast 96.3
CCCCC(=O)NC(=S)NNC(=O)c1ccc(OC)cc1	Lmaj promast 58.5 (no result: MDM2 E3 inh)
OC(COCCOc1ccc(Br)cc1)CN1CCCCC1 (stereo unspecified)	Lmaj promast 71
CCCCOC(=O)/C=C/c1c(C)[nH]c(=O)[nH]c1=O	Lmaj promast 52
CC(C)(C)c1ccc(C(=O)OCCNC(=O)c2c(Cl)nc3ccccn23)cc1	Lmaj promast 75.6 (no result: S1P3 antagonist)
CCc1nc(Nc2ccncc2)c2oc3ccccc3c2n1	Lmaj promast 100
COc1ccc(S(=O)(=O)NCC2CCC(C(=O)NCC(OC)OC)CC2)cc1 (stereo unspecified)	none
O=C(Cn1nnc(-c2ccccc2)n1)N/N=C/c1ccco1	none
COc1ccc(N(CC(=O)Nc2cccc(OC)c2)S(=O)(=O)c2c(C)nn(C)c2C)cc1	Lmaj promast 57.4
C=CCc1ccccc1OCC(O)CN1CCN(Cc2ccc3c(c2)OCO3)CC1 (stereo unspecified)	Lmaj promast 93
CC(=O)c1sc2nc(C)cc(C)c2c1N	none (no result: S1P3 antagonist)
COc1ccc(Nc2nc(-c3cccs3)nc3ccccc23)cc1	none
Clc1ccc(OCCN2CCN(c3ncnc4sccc34)CC2)cc1	S1P3 antagonist 64
O=C1NC(=O)/C(=C\c2ccc(OCc3cccc([N+](=O)[O-])c3)cc2)N1	none
Cc1cc(-c2cc(-c3ccc(Cl)cc3)nc(N)c2C#N)co1	Lmaj promast 62 (no result: S1P3 antagonist)
CC(C)NCCOc1cccc(Br)c1	none (no result: S1P3 antagonist)
COc1ccc(CCNC(=O)CSc2nc3ccccc3o2)cc1	none (no result: S1P3 antagonist)
COc1ccc(Nc2cccc(Cl)c2)c(C(=O)O)c1	Lmaj promast 50.6
O=C(OCCNc1ccc(C(F)(F)F)cc1[N+](=O)[O-])c1cc2ccccc2oc1=O	none (no result: Lmaj promast)
O=Cc1cn(CC(=O)N2CCc3ccccc32)c2ccccc12	none
COC(=O)c1ccccc1NC(=O)CN(C)S(=O)(=O)c1cc(C)ccc1OC	none
Cc1nc2c(C)cccn2c1/C(O)=C1\C(=O)C(=O)N(CCN2CCOCC2)C1c1cccs1 (stereo unspecified)	none (no result: S1P3 antagonist)
O=C(Nc1ccccc1)c1ccc(-c2ccc(Br)cc2)o1	none (no result: S1P3 antagonist)
Cc1c(NC(=S)SCc2ccccc2)c(=O)n(-c2ccccc2)n1C	none
CC(c1nccs1)N(C)c1nc2nonc2nc1N(C)C (stereo unspecified)	none
COc1ccc(/C=N/n2c(SC)nnc2-c2ccccc2)cc1C	Lmaj promast 63
C#CCSc1nnc(-c2ccc([N+](=O)[O-])cc2)o1	none
CCOC(=O)C1(Cc2cccc(F)c2)CCN(CC(O)CO)CC1 (stereo unspecified)	none (no result: Lmaj promast)
Brc1ccc(OCCCN2CCOCC2)cc1	Lmaj promast 94.5 (no result: S1P3 antagonist)
CC(=O)OC1CCC2(C)C(COc3ccc4ccc(=O)oc4c3)C(C)(O)CCC2C1(C)C (stereo unspecified)	Lmaj promast 99 (no result: S1P3 antagonist)

Source: PubChem
